Reference: ChEMBL document CHEMBL1152454, “Novel plasmid-mediated 16S rRNA m1A1408 methyltransferase, NpmA, found in a clinically isolated Escherichia coli strain resistant to structurally diverse aminoglycosides” (2007)
Values after ≈ are worked out from the molar mass of the structure shown. Active and inactive are the calls of the source. The rule behind the calls is not given here.

Tests used:
[1] = system: Escherichia coli; test: Antibacterial activity against Escherichia coli isolate ARS3 carrying pARS3 by agar dilution method; assay type: functional
In short: (§1)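 Minimal inhibitory concentration (MIC) by agar dilution on Mueller-Hinton agar, following the CLSI protocol. Strains were routinely grown in LB broth at 37°C with shaking.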

[2] = system: Escherichia coli; test: Antibacterial activity against Escherichia coli CSH-2 carrying Escherichia coli ARS3 pARS3 by agar dilution method; assay type: functional; in short: as §1
[3] = system: Escherichia coli; test: Antibacterial activity against Escherichia coli CSH-2 by agar dilution method; assay type: functional; in short: as §1
[4] = system: Escherichia coli; test: Antibacterial activity against Escherichia coli JM109 carrying pMCL-BE by agar dilution method; assay type: functional; in short: as §1
[5] = system: Escherichia coli; test: Antibacterial activity against Escherichia coli JM109 carrying pMCL210 by agar dilution method; assay type: functional; in short: as §1
[6] = system: Escherichia coli; test: Antibacterial activity against Escherichia coli (DE3)pLysS carrying pCold-IV by microdilution susceptibility test; assay type: functional
[7] = system: Escherichia coli; test: Antibacterial activity against Escherichia coli (DE3)pLysS carrying pCold-NpmA by microdilution susceptibility test; assay type: functional
[8] = system: Nucleic Acid; test: Binding affinity to 16S rRNA G1494(N7) position in wild type Escherichia coli JM109 30S sunit at 100 uM by footprint assay; assay type: nucleic-acid assay
In short: (§2)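 Aminoglycoside (1–1,000 μM final) was added, 37°C 30 min, then ice 10 min. DMS modification followed at 37°C for 10 min, then quench and rRNA extraction. G1494 protection was read by primer extension.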

[9] = system: Nucleic Acid; test: Binding affinity to 16S rRNA G1494(N7) position in wild type Escherichia coli JM109 30S sunit at 1000 uM by footprint assay; assay type: nucleic-acid assay; in short: as §2
[10] = system: Nucleic Acid; test: Binding affinity to 16S rRNA G1494(N7) position in A1408-methylated Escherichia coli JM109 30S sunit at 100 uM by footprint assay; assay type: nucleic-acid assay; in short: as §2
[11] = system: Nucleic Acid; test: Binding affinity to 16S rRNA G1494(N7) position in A1408-methylated Escherichia coli JM109 30S sunit at 1000 uM by footprint assay; assay type: nucleic-acid assay; in short: as §2
[12] = system: Nucleic Acid; test: Binding affinity to 16S rRNA G1494(N7) position in A1408-methylated Escherichia coli JM109 30S sunit by footprint assay; assay type: nucleic-acid assay
In short: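 Aminoglycoside added (final 1 μM to 1,000 μM) for 30 min at 37°C, then 10 min on ice. DMS probing for 10 min at 37°C. The G1494 footprint was read by reverse-transcriptase primer extension.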

Molecule | MIC [1] [µg/mL] | MIC [2] [µg/mL] | MIC [3] [µg/mL] | MIC [4] [µg/mL] | MIC [5] [µg/mL] | MIC [6] [µg/mL] | MIC [7] [µg/mL] | Activity [8] | Activity [9] | Activity [10] | Activity [11] | Activity [12]
NC[C@@H]1O[C@H](O[C@H]2[C@@H](O)[C@H](O[C@@H]3[C@@H](O)[C@H](N)C[C@H](N)[C@H]3O[C@H]3O[C@H](CO)[C@@H](O)[C@H](O)[C@H]3N)O[C@@H]2CO)[C@H](N)[C@@H](O)[C@@H]1O [PAROMOMYCIN] | 64 (≈ 104 µM) | 4 (≈ 6.5 µM) | 0.5 (≈ 0.812 µM) | 4 (≈ 6.5 µM) | 1 (≈ 1.62 µM) |  |  |  |  |  |  | 
CN[C@H]1C[C@@H](N)[C@H](O)[C@@H](O[C@@H]2O[C@H](CO)[C@H](O)[C@H]3O[C@@]4(O[C@H]23)O[C@H]([C@H](N)CO)[C@H](O)[C@H](O)[C@H]4O)[C@@H]1O | 128 (≈ 243 µM) | 16 (≈ 30.3 µM) | 16 (≈ 30.3 µM) | 32 (≈ 60.7 µM) | 32 (≈ 60.7 µM) |  |  |  |  |  |  | 
CN[C@@H]1[C@@H](O)[C@@H](O[C@@H]2[C@@H](O)[C@H](O[C@H]3O[C@H](CN)[C@@H](O)[C@H](O)[C@H]3O)[C@@H](N)C[C@H]2NC(=O)[C@@H](O)CN)OC[C@]1(C)O [ISEPAMICIN] | > 256 | 64 (≈ 112 µM) | 0.13 (≈ 0.228 µM) | 128 (≈ 225 µM) | 0.13 (≈ 0.228 µM) |  |  |  |  |  |  | 
CN[C@@H]1[C@H](O)[C@H](NC)[C@H]2O[C@@]3(O)C(=O)C[C@@H](C)O[C@H]3O[C@@H]2[C@H]1O [SPECTINOMYCIN] | > 256 | > 256 | 16 (≈ 48.1 µM) | 16 (≈ 48.1 µM) | 16 (≈ 48.1 µM) |  |  |  |  |  |  | 
NC[C@H]1O[C@H](O[C@H]2[C@H](O)[C@@H](O[C@H]3O[C@H](CO)[C@@H](O)[C@H](N)[C@H]3O)[C@H](N)C[C@@H]2N)[C@H](N)C[C@@H]1O [TOBRAMYCIN] | > 256 | 128 (≈ 274 µM) | ≤ 0.06 | 128 (≈ 274 µM) | 0.13 (≈ 0.278 µM) |  |  |  |  |  |  | 
CN[C@@H]1[C@@H](O[C@H]2O[C@H](CO)[C@@H](N)[C@H](O)[C@H]2O)OC2C[C@@H](N)[C@@H](O[C@H]3[C@H](O)[C@@H](O)[C@H](N)C[C@@H]3N)OC2[C@@H]1O (stereo not given in full) [APRAMYCIN] | > 256 | > 256 | 1 (≈ 1.85 µM) | > 256 | 2 (≈ 3.71 µM) | 3.9 (≈ 7.23 µM) | > 1000 |  |  |  |  | 
CN[C@@H]1[C@H](O[C@H]2[C@H](O[C@H]3[C@H](O)[C@@H](O)[C@H](N=C(N)N)[C@@H](O)[C@@H]3N=C(N)N)O[C@@H](C)[C@]2(O)C=O)O[C@@H](CO)[C@H](O)[C@H]1O [STREPTOMYCIN] | 128 (≈ 220 µM) | 32 (≈ 55 µM) | 1 (≈ 1.72 µM) | 1 (≈ 1.72 µM) | 1 (≈ 1.72 µM) |  |  |  |  |  |  | 
CN[C@@H]1[C@@H](O)[C@@H](O[C@@H]2[C@@H](O)[C@H](O[C@H]3OC(CN)=CC[C@H]3N)[C@@H](N)C[C@H]2N)OC[C@]1(C)O [SISOMICIN] | > 256 | > 256 | ≤ 0.06 | 256 (≈ 572 µM) | 0.13 (≈ 0.29 µM) |  |  |  |  |  |  | 
GENTAMICIN | > 256 | 128 | < 0.06 | 16 | 0.13 |  |  | Active | Active | inactive | inactive | Dose-dependent effect
NCC[C@H](O)C(=O)N[C@@H]1C[C@H](N)[C@@H](O[C@H]2O[C@H](CN)CC[C@H]2N)[C@H](O)[C@H]1O[C@H]1O[C@H](CO)[C@@H](O)[C@H](N)[C@H]1O [ARBEKACIN] | 64 (≈ 116 µM) | 4 (≈ 7.24 µM) | 0.13 (≈ 0.235 µM) | 4 (≈ 7.24 µM) | 0.25 (≈ 0.452 µM) |  |  |  |  |  |  | 
NC[C@@H]1O[C@H](O[C@H]2[C@@H](O)[C@H](O[C@@H]3[C@@H](O)[C@H](N)C[C@H](N)[C@H]3O[C@H]3O[C@H](CN)[C@@H](O)[C@H](O)[C@H]3N)O[C@@H]2CO)[C@H](N)[C@@H](O)[C@@H]1O [FRAMYCETIN] | > 256 | 64 (≈ 104 µM) | 0.13 (≈ 0.212 µM) | 64 (≈ 104 µM) | 0.25 (≈ 0.407 µM) |  |  | Active | Active | inactive | inactive | 
NC[C@H]1O[C@H](O[C@H]2[C@H](O[C@@H]3O[C@H](CO)[C@@H](O)[C@H]3O)[C@@H](O)[C@H](N)C[C@@H]2N)[C@H](N)[C@@H](O)[C@@H]1O [RIBOSTAMYCIN] | > 256 | > 256 | 0.25 (≈ 0.55 µM) | > 256 | 0.5 (≈ 1.1 µM) |  |  | Active | Active | inactive | inactive | 
NC[C@@H]1O[C@H](O[C@H]2[C@@H](O)[C@H](O[C@@H]3[C@@H](O)[C@H](N)C[C@H](N)[C@H]3O[C@H]3O[C@H](CO)[C@@H](O)C[C@H]3N)O[C@@H]2CO)[C@H](N)[C@@H](O)[C@@H]1O[C@H]1O[C@H](CO)[C@@H](O)[C@H](O)[C@@H]1O [LIVIDOMYCIN] | 256 (≈ 336 µM) | 16 (≈ 21 µM) | 0.5 (≈ 0.656 µM) | 32 (≈ 42 µM) | 2 (≈ 2.63 µM) |  |  |  |  |  |  | 
NC[C@@H]1CC[C@@H](N)[C@@H](O[C@H]2[C@H](O)[C@@H](O[C@H]3O[C@H](CO)[C@@H](O)[C@H](N)[C@H]3O)[C@H](N)C[C@@H]2N)O1 [DIBEKACIN] | > 256 | 128 (≈ 283 µM) | 0.13 (≈ 0.288 µM) | 128 (≈ 283 µM) | 0.25 (≈ 0.554 µM) |  |  |  |  |  |  | 
NC[C@H]1O[C@H](O[C@H]2[C@H](O)[C@@H](O[C@H]3O[C@H](CO)[C@@H](O)[C@H](N)[C@H]3O)[C@H](N)C[C@@H]2N)[C@H](O)[C@@H](O)[C@@H]1O [KANAMYCIN] | > 256 | > 256 | 0.25 (≈ 0.516 µM) | > 256 | 0.5 (≈ 1.03 µM) |  |  |  |  |  |  | 
CCN[C@@H]1C[C@H](N)[C@@H](O[C@H]2OC(CN)=CC[C@H]2N)[C@H](O)[C@H]1O[C@H]1OC[C@](C)(O)[C@H](NC)[C@H]1O [NETILMICIN] | > 256 | > 256 | ≤ 0.06 | > 256 | 0.13 (≈ 0.273 µM) |  |  |  |  |  |  | 
NCC[C@H](O)C(=O)N[C@@H]1C[C@H](N)[C@@H](O[C@H]2O[C@H](CN)[C@@H](O)[C@H](O)[C@H]2O)[C@H](O)[C@H]1O[C@H]1O[C@H](CO)[C@@H](O)[C@H](N)[C@H]1O [AMIKACIN] | 256 (≈ 437 µM) | 16 (≈ 27.3 µM) | 0.13 (≈ 0.222 µM) | 32 (≈ 54.6 µM) | 0.5 (≈ 0.854 µM) |  |  |  |  |  |  | 
